Test system: Fibroblast
Assay: Multiplex assay against human fibroblast
Assay type: toxicity, cell-based
In short: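 Compound was added to live cells that had been stained at seeding with Hoechst33342, BioTracker Green Microtubule Cytoskeleton Dye, MitoTracker Red and Annexin V Alexa Fluor 680, and imaging followed on a CQ1 microscope at 37°C and 5% CO2. CellPathfinder machine-learning gating divided cells into Hoechst high-intensity objects or normal cells, normal cells into healthy, pyknosed or fragmented nuclei, and pyknosed cells into mitotic or apoptotic. Tubulin, mitochondrial-mass and membrane-permeability phenotypes are per cents of healthy-nucleus cells.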

[1] = 12 h, 1 µM, compound concentration 1 uM, replicate 1
[2] = 12 h, 1 µM, compound concentration 1 uM, replicate 2
[3] = 12 h, 10 µM, compound concentration 10 uM, replicate 1
[4] = 12 h, 10 µM, compound concentration 10 uM, replicate 2
[5] = 24 h, 1 µM, compound concentration 1 uM, replicate 1
[6] = 24 h, 1 µM, compound concentration 1 uM, replicate 2
[7] = 24 h, 10 µM, compound concentration 10 uM, replicate 1
[8] = 24 h, 10 µM, compound concentration 10 uM, replicate 2
[9] = 48 h, 1 µM, compound concentration 1 uM, replicate 1
[10] = 48 h, 1 µM, compound concentration 1 uM, replicate 2
[11] = 48 h, 10 µM, compound concentration 10 uM, replicate 1
[12] = 48 h, 10 µM, compound concentration 10 uM, replicate 2

Cl.N#Cc1ccc2[nH]cc(CCCCN3CCN(c4ccc5oc(C(N)=O)cc5c4)CC3)c2c1 [VILAZODONE HYDROCHLORIDE]
Population Apoptotic (%) [1]: 75% | Population Fragmented Nuclei (%) [1]: 38% | Population Healthy Nuclei (%) [1]: 22% | Population Hoechst High Intensity Objects (%) [1]: 19% | Population Membrane Permeable-Phenotype (%) [1]: 28% | Population Mitochondria Different-Phenotype (%) [1]: 9% | Population Mitotic Cells (%) [1]: 25% | Population Normal (%) [1]: 80% | Population Pyknosed Nuclei (%) [1]: 38% | Population Tubulin-Different-Phenotype (%) [1]: 47% | Total Cell Count [1]: 116 | Population Apoptotic (%) [2]: 27% | Population Fragmented Nuclei (%) [2]: 14% | Population Healthy Nuclei (%) [2]: 70% | Population Hoechst High Intensity Objects (%) [2]: 2% | Population Membrane Permeable-Phenotype (%) [2]: 6% | Population Mitochondria Different-Phenotype (%) [2]: 30% | Population Mitotic Cells (%) [2]: 72% | Population Normal (%) [2]: 97% | Population Pyknosed Nuclei (%) [2]: 15% | Population Tubulin-Different-Phenotype (%) [2]: 18% | Total Cell Count [2]: 50 | Population Apoptotic (%) [3]: 69% | Population Fragmented Nuclei (%) [3]: 19% | Population Healthy Nuclei (%) [3]: 18% | Population Hoechst High Intensity Objects (%) [3]: 35% | Population Membrane Permeable-Phenotype (%) [3]: 17% | Population Mitochondria Different-Phenotype (%) [3]: 21% | Population Mitotic Cells (%) [3]: 30% | Population Normal (%) [3]: 64% | Population Pyknosed Nuclei (%) [3]: 62% | Population Tubulin-Different-Phenotype (%) [3]: 52% | Total Cell Count [3]: 197 | Population Apoptotic (%) [4]: 67% | Population Fragmented Nuclei (%) [4]: 20% | Population Healthy Nuclei (%) [4]: 14% | Population Hoechst High Intensity Objects (%) [4]: 10% | Population Membrane Permeable-Phenotype (%) [4]: 38% | Population Mitochondria Different-Phenotype (%) [4]: 46% | Population Mitotic Cells (%) [4]: 32% | Population Normal (%) [4]: 89% | Population Pyknosed Nuclei (%) [4]: 64% | Population Tubulin-Different-Phenotype (%) [4]: 92% | Total Cell Count [4]: 72 | Population Apoptotic (%) [5]: 63% | Population Fragmented Nuclei (%) [5]: 32% | Population Healthy Nuclei (%) [5]: 42% | Population Hoechst High Intensity Objects (%) [5]: 25% | Population Membrane Permeable-Phenotype (%) [5]: 21% | Population Mitochondria Different-Phenotype (%) [5]: 8% | Population Mitotic Cells (%) [5]: 36% | Population Normal (%) [5]: 74% | Population Pyknosed Nuclei (%) [5]: 25% | Population Tubulin-Different-Phenotype (%) [5]: 51% | Total Cell Count [5]: 118 | Population Apoptotic (%) [6]: 60% | Population Fragmented Nuclei (%) [6]: 15% | Population Healthy Nuclei (%) [6]: 78% | Population Hoechst High Intensity Objects (%) [6]: 1% | Population Membrane Permeable-Phenotype (%) [6]: 3% | Population Mitochondria Different-Phenotype (%) [6]: 19% | Population Mitotic Cells (%) [6]: 40% | Population Normal (%) [6]: 98% | Population Pyknosed Nuclei (%) [6]: 6% | Population Tubulin-Different-Phenotype (%) [6]: 18% | Total Cell Count [6]: 54 | Population Apoptotic (%) [7]: 66% | Population Fragmented Nuclei (%) [7]: 22% | Population Healthy Nuclei (%) [7]: 23% | Population Hoechst High Intensity Objects (%) [7]: 35% | Population Membrane Permeable-Phenotype (%) [7]: 50% | Population Mitochondria Different-Phenotype (%) [7]: 20% | Population Mitotic Cells (%) [7]: 33% | Population Normal (%) [7]: 64% | Population Pyknosed Nuclei (%) [7]: 53% | Population Tubulin-Different-Phenotype (%) [7]: 50% | Total Cell Count [7]: 197 | Population Apoptotic (%) [8]: 75% | Population Fragmented Nuclei (%) [8]: 31% | Population Healthy Nuclei (%) [8]: 9% | Population Hoechst High Intensity Objects (%) [8]: 18% | Population Membrane Permeable-Phenotype (%) [8]: 30% | Population Mitochondria Different-Phenotype (%) [8]: 90% | Population Mitotic Cells (%) [8]: 24% | Population Normal (%) [8]: 81% | Population Pyknosed Nuclei (%) [8]: 59% | Population Tubulin-Different-Phenotype (%) [8]: 90% | Total Cell Count [8]: 79 | Population Apoptotic (%) [9]: 60% | Population Fragmented Nuclei (%) [9]: 35% | Population Healthy Nuclei (%) [9]: 53% | Population Hoechst High Intensity Objects (%) [9]: 30% | Population Mitochondria Different-Phenotype (%) [9]: 0% | Population Mitotic Cells (%) [9]: 40% | Population Normal (%) [9]: 69% | Population Pyknosed Nuclei (%) [9]: 10% | Population Tubulin-Different-Phenotype (%) [9]: 43% | Total Cell Count [9]: 136 | Population Apoptotic (%) [10]: 33% | Population Fragmented Nuclei (%) [10]: 39% | Population Healthy Nuclei (%) [10]: 57% | Population Hoechst High Intensity Objects (%) [10]: 13% | Population Membrane Permeable-Phenotype (%) [10]: 7% | Population Mitochondria Different-Phenotype (%) [10]: 1% | Population Mitotic Cells (%) [10]: 66% | Population Normal (%) [10]: 86% | Population Pyknosed Nuclei (%) [10]: 2% | Population Tubulin-Different-Phenotype (%) [10]: 64% | Total Cell Count [10]: 153 | Population Apoptotic (%) [11]: 50% | Population Fragmented Nuclei (%) [11]: 22% | Population Healthy Nuclei (%) [11]: 23% | Population Hoechst High Intensity Objects (%) [11]: 38% | Population Membrane Permeable-Phenotype (%) [11]: 51% | Population Mitochondria Different-Phenotype (%) [11]: 21% | Population Mitotic Cells (%) [11]: 50% | Population Normal (%) [11]: 61% | Population Pyknosed Nuclei (%) [11]: 53% | Population Tubulin-Different-Phenotype (%) [11]: 51% | Total Cell Count [11]: 230 | Population Apoptotic (%) [12]: 34% | Population Fragmented Nuclei (%) [12]: 15% | Population Healthy Nuclei (%) [12]: 34% | Population Hoechst High Intensity Objects (%) [12]: 44% | Population Membrane Permeable-Phenotype (%) [12]: 31% | Population Mitochondria Different-Phenotype (%) [12]: 40% | Population Mitotic Cells (%) [12]: 65% | Population Normal (%) [12]: 55% | Population Pyknosed Nuclei (%) [12]: 50% | Population Tubulin-Different-Phenotype (%) [12]: 72% | Total Cell Count [12]: 247

Source: ChEMBL document CHEMBL4689842, “EUbOPEN Chemogenomics Library wave 1” (2021)
